Drawing on ChEMBL document CHEMBL3272048, “Syntheses and uncoupling activities of alkyl dithiocarbazates and alkyl pyridinecarbonyldithiocarbazates” (J Med Chem, 1978), this text covers Activity for 35 compounds.

The nature of experiment [1]: Uncoupling of electron transport protein complex in alkyl pyridine carbonyldithiocarbazates-stimulated rat liver mitochondria assessed as concentration required to 100% uncoupling. Put shortly: (§1)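 Rat liver mitochondria were isolated by the Hogeboom method, with protein measured by Biuret. Protein varied by footnote, 1.33–2.12 mg/3.3 mL. Mitochondria in state 4 were kept in pH 7.2 medium (200 mM sucrose, 10 mM phosphate, 2 mM MgCl₂, 1 mM EDTA, 10 mM succinate, 1 μg rotenone). They were titrated with compound in Me₂SO, and O₂ uptake was read by Galvani electrode. The minimum concentration giving maximal respiration release was taken; values are means of ≥3 runs.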

The species entered for experiment [2] is Rattus norvegicus. The experiment in a line: Respiration rate of electron transport protein complex in rat liver mitochondria […] assessed as oxygen consumption at 2 uM in presence of ascorbate and TMPD. Put shortly: (§2)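 Rat liver mitochondria at 3.0 mg protein in pH 7.4 medium (200 mM sucrose, 10 mM potassium phosphate, 2 mM MgCl₂, 1 mM EDTA), 25 °C. Substrate was 10 mM ascorbate plus 200 μM TMPD, with 2 μg rotenone. State 4 respiration was read as oxygen uptake on a Clark-type electrode.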

The species named for experiment [3] is Rattus norvegicus. In words: Respiration rate of electron transport protein complex in rat liver mitochondria […] assessed as oxygen consumption at 5 uM in presence of glutamate and malate. Put shortly:
(§3)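 Oxygen uptake by rat liver mitochondria (3.0 mg protein) was measured with a Clark-type electrode at 25 °C. Medium at pH 7.4 held 200 mM sucrose, 10 mM potassium phosphate, 2 mM MgCl₂ and 1 mM EDTA. Substrate was 10 mM glutamate plus 10 mM malate.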

The species entered for experiment [4] is Rattus norvegicus. In words: Respiration rate of electron transport protein complex in rat liver mitochondria […] assessed as oxygen consumption at 2 uM in presence of glutamate and malate. Summed up:
as §3

Experiment [5] is filed under the species Rattus norvegicus. In words: Respiration rate of electron transport protein complex in rat liver mitochondria […] assessed as oxygen consumption at 1 uM in presence of ascorbate and TMPD. Summed up:
as §2

The species named for experiment [6] is Rattus norvegicus. The experiment in a line: Respiration rate of electron transport protein complex in rat liver mitochondria […] assessed as oxygen consumption at 2 uM in presence of succinate. Summed up: (§4)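 State 4 respiration of rat liver mitochondria (3.0 mg protein, 25 °C) was followed with a Clark-type electrode. Medium was pH 7.4 with 200 mM sucrose, 10 mM potassium phosphate, 2 mM MgCl₂ and 1 mM EDTA. Substrate was 10 mM succinate with 1 μg rotenone.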

Experiment [7] is filed under the species Rattus norvegicus. The experiment in a line: Respiration rate of electron transport protein complex in rat liver mitochondria […] assessed as oxygen consumption at 1 uM in presence of succinate. Summed up:
as §4

Experiment [8] is filed under the species Rattus norvegicus. The experiment in a line: Respiration rate of electron transport protein complex in rat liver mitochondria […] assessed as oxygen consumption at 1 uM in presence of glutamate and malate. Summed up: as §3
The species named for experiment [9] is Rattus norvegicus. The experiment in a line: Respiration rate of electron transport protein complex in rat liver mitochondria […] assessed as oxygen consumption at 5 uM in presence of ascorbate and TMPD. Put shortly: as §2
Experiment [10] is described as follows: Uncoupling of electron transport protein complex in alkyl pyridine carbonyldithiocarbazates-stimulated rat liver mitochondria up to 100 uM. Summed up:
as §1

The species named for experiment [11] is Rattus norvegicus. The experiment in a line: Respiration rate of electron transport protein complex in rat liver mitochondria […] assessed as oxygen consumption at 6 uM in presence of ascorbate and TMPD. Summed up:
as §2

Experiment [12] is described as follows: Uncoupling of electron transport protein complex in alkyl pyridine carbonyldithiocarbazates-stimulated rat liver mitochondria up to 500 uM. Summed up: as §1

Activity calls are given as the source filed them. The calls are words filed in the database; no cut-off is given here.

On to `CCCCCCSC(=S)NNC(=O)c1ccccn1`, for which, in experiment [1], the Activity is 50 µM.

As for `CCCSC(=S)NNC(=O)c1ccncc1`, in experiment [1], the Activity was 109 µM.

`CCCCCSC(=S)NNC(=O)c1cccnc1`: the Activity in experiment [1] is 105 µM.

Regarding `CCCCCCCCCSC(=S)NNC(=O)c1cccnc1`, the Activity is 227 min⁻¹ in experiment [2]; 263 min⁻¹ in experiment [3]; 1.1 µM in experiment [1]; 178 min⁻¹ in experiment [4]; 208 min⁻¹ in experiment [5]; 300 min⁻¹ in [6]. Moreover, the Activity in experiment [7] came out at 250 min⁻¹; in experiment [8], 125 min⁻¹; in experiment [9], 236 min⁻¹.

Take `CCCCCCCSC(=S)NN`: the Activity in experiment [1] turned out to be 140 µM.

For `CCCCCCCSC(=S)NNC(=O)c1cccnc1`, in [1], the Activity worked out at 14 µM.

With `CCCCCCCSC(=S)N(C)NC(=O)c1ccccn1`, the result in experiment [10] was inactive.

In the case of `CCSC(=S)NNC(=O)c1ccccn1`, in experiment [1], the Activity is 1280 µM.

As to `CCCCSC(=S)NNC(=O)c1ccncc1`, in [1], the Activity turned out to be 62.5 µM.

Turning to `CCCCCCCCSC(=S)NNC(=O)c1ccncc1`, the Activity in experiment [1] turned out to be 0.84 µM.

On to `CCSC(=S)NNC(=O)c1ccncc1`, for which the Activity in experiment [1] was found to be 1200 µM.

Consider `CCCCCCCCCSC(=S)N(C)NC(=O)c1ccccn1`, for which the result in experiment [10] was inactive.

With `CCCCCCCCCS/C(S)=N/NC(=O)c1ccccn1`, the Activity came out at 180 min⁻¹ in [3]; 2.9 µM in experiment [1]; 111 min⁻¹ in experiment [4]; 220 min⁻¹ in experiment [5]; 250 min⁻¹ in experiment [6]; 167 min⁻¹ in experiment [7]. Further, the Activity in experiment [8] was 89 min⁻¹; in [11], 248 min⁻¹.

As to `CCCCCSC(=S)NN`, the Activity in experiment [1] was 900 µM.

As to `CCCCCCCCSC(=S)N(C)NC(=O)c1ccccn1`, in experiment [10], the outcome was inactive.

For the compound `CSC(=S)NNC(=O)c1ccncc1`, in experiment [1], the Activity was 1900 µM.

In the case of `CCCCSC(=S)NNC(=O)c1ccccn1`, the Activity in [1] came to 240 µM.

`CCCSC(=S)NNC(=O)c1ccccn1`: the Activity in experiment [1] is 290 µM.

`CSC(=S)NNC(=O)c1cccnc1`: the Activity in experiment [1] was 2160 µM.

Take `CCCCCSC(=S)NNC(=O)c1ccncc1`: the Activity in experiment [1] was determined as 17.5 µM.

Take `CCCCCCCCSC(=S)NNC(=O)c1ccccn1`: the Activity in experiment [1] was 3.7 µM.

`CCCCCCCCSC(=S)NNC(=O)c1cccnc1`: the Activity in experiment [1] stood at 1.3 µM.

Consider `CCCCSC(=S)NNC(=O)c1cccnc1`, for which the Activity in experiment [1] turned out to be 360 µM.

Consider `CCCSC(=S)NNC(=O)c1cccnc1`, for which the Activity in experiment [1] came out at 370 µM.

Consider `CCCCCCCSC(=S)NNC(=O)c1ccccn1`, for which, in experiment [1], the Activity was 4.7 µM.

With `CCCCCCSC(=S)N(C)NC(=O)c1ccccn1`, the outcome in [10] was inactive.

Regarding `CCSC(=S)NNC(=O)c1cccnc1`, in experiment [1], the Activity was found to be 1000 µM.

`CCCCCSC(=S)NNC(=O)c1ccccn1`: in experiment [1], the Activity came out at 90 µM.

As for `CCCCCCCSC(=S)NNC(=O)c1ccncc1`, the Activity in experiment [1] was determined as 1.95 µM.

Regarding `CCCCCSC(=S)N(C)NC(=O)c1ccccn1`, the result in [12] was inactive.

Take `CCCCCCSC(=S)NNC(=O)c1cccnc1`: the Activity in experiment [1] amounted to 89 µM.

For `CCCCCCCCCSC(=S)NNC(=O)c1ccncc1`, the Activity in [2] was 222 min⁻¹; in [1], 0.86 µM; in experiment [4] it was 278 min⁻¹; in experiment [5] it was 214 min⁻¹; in experiment [7], 361 min⁻¹; in [8] it was 178 min⁻¹. Moreover, the Activity in experiment [9] came out at 250 min⁻¹.

In the case of `CCCCCCSC(=S)NN`, the Activity in experiment [1] was 350 µM.

`CCCCCCSC(=S)NNC(=O)c1ccncc1`: the Activity in [1] stood at 6.58 µM.

In the case of `CSC(=S)NNC(=O)c1ccccn1`, the Activity in experiment [1] was determined as 1870 µM.
